Each structure is given as a SMILES string. The source made the active and inactive calls. The calls are words filed in the database; no cut-off is given here.

Assay [1] relates to Mus musculus. Put plainly: Antiobesity activity in ddY mouse assessed as inhibition of AgRP mRNA level in hypothalamus at 50 mg/kg, po for 4 days relative to control. The format is functional. The method, boiled down: (§1)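 Male ddY mice dosed po once daily at 15:00–17:00 for 4 d. Hypothalamus dissected 1 h after final dose, held in RNAlater, total RNA extracted. NPY and AgRP mRNA quantified by SYBR qPCR (40 cycles, annealing 58 °C) by relative quantification normalised to β-actin and expressed as ratio to control; n = 6, mean ± SEM.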

Assay [2] has as its system Mus musculus. Put plainly: Antiobesity activity in ddY mouse assessed as inhibition of AgRP mRNA level in hypothalamus at 25 mg/kg, po for 4 days relative to control. The format is functional. The method, boiled down: as §1
Assay [3] has as its system Mus musculus. Nature of the assay: Antiobesity activity in ddY mouse assessed as inhibition of neuropeptide Y mRNA level in hypothalamus at 25 mg/kg, po for 4 days relative to control. It counts as functional. In a few lines: as §1
In assay [4] the test system is Mus musculus. Nature of the assay: Antiobesity activity in ddY mouse assessed as food intake at 50 mg/kg, po measured upto 3 days (RVb = 15.2 g). It counts as functional.
For assay [5], the system named is Ileum. Nature of the assay: Induction of 5-HT release from ddY mouse ileum assessed per gram of tissue at 100 µM after 20 mins by HPLC (RVb = 11.2 +/- 1.3 ng/g tissue).
Assay [6] deals with Mus musculus. Put plainly: Antiobesity activity in capsaicin treated ddY mouse assessed as inhibition of gastric emptying at 50 mg/kg, po measured for 30 mins by Phenol red method (RVb = 87.7 +/- 2.3 %). The format is functional, Stomach. On the set-up: scale not given: the % may be the effect or the level left.
Assay [7] concerns Mus musculus. Put plainly: Antiobesity activity in ddY mouse assessed as gastric emptying at 50 mg/kg, po measured for 30 mins by Phenol red method (RVb = 90.4 +/- 1.2 %). The format is functional, Stomach.
Assay [8] deals with Mus musculus. Put plainly: Antiobesity activity in ddY mouse assessed as inhibition of neuropeptide Y mRNA level in hypothalamus at 50 mg/kg, po for 4 days relative to control. It counts as functional. In a few lines:
as §1

Assay [9] relates to Mus musculus. Nature of the assay: Antiobesity activity in capsaicin treated ddY mouse assessed as gastric emptying at 25 mg/kg, po measured for 30 mins by Phenol red method (RVb = 87.7 +/- 2.3 %). The format is functional, Stomach.
Assay [10] relates to Ileum. Put plainly: Induction of 5-HT release from ddY mouse ileum assessed as remaining 5-HT per gram of tissue at 100 uM after 20 mins by HPLC (RVb = 68.8 +/- 12.4 ng/g tissue).
Assay [11] deals with Ileum. Put plainly: Induction of 5-HT release from ddY mouse ileum assessed as remaining 5-HT per gram of tissue at 1000 µM after 20 mins by HPLC (RVb = 68.8 +/- 12.4 ng/g tissue).
Assay [12] relates to Ileum. Put plainly: Induction of 5-HT release from ddY mouse ileum assessed as remaining 5-HT per mg of protein at 1000 µM after 20 mins by HPLC (RVb = 0.861 +/- 0.164 ng/mg protein).
For assay [13], the system named is Mus musculus. Put plainly: Antiobesity activity in ddY mouse assessed as inhibition of food intake at 50 mg/kg, po. The format is functional, organism-based. On the set-up: dose 50 mg/kg.
For assay [14], the system named is Mus musculus. Put plainly: Antiobesity activity in ddY mouse assessed as gastric emptying at 25 mg/kg, po measured for 30 mins by Phenol red method (RVb = 90.4 +/- 1.2 %). The format is functional, Stomach.
The subject of assay [15] is Ileum. Nature of the assay: Induction of 5-HT release from ddY mouse ileum assessed per gram of tissue at 1000 µM after 20 mins by HPLC (RVb = 11.2 +/- 1.3 ng/g tissue).
Assay [16] concerns Ileum. Put plainly: Induction of 5-HT release from ddY mouse ileum assessed as remaining 5-HT per mg of protein at 100 µM after 20 mins by HPLC (RVb = 0.861 +/- 0.164 ng/mg protein).
The test system of assay [17] is Mus musculus. Nature of the assay: Antiobesity activity in capsaicin-treated ddY mouse assessed as reduction in food intake at 50 mg/kg, po for 3 days. It counts as functional, organism-based. On the set-up: dose 50 mg/kg.
Assay [18] deals with Mus musculus. Put plainly: Antiobesity activity in ddY mouse assessed as gastric emptying at 50 mg/kg, po measured for 30 mins by Phenol red method (RVb = 86.6 +/- 1.8 %). It counts as functional, Stomach.
Assay [19] has as its system Mus musculus. Nature of the assay: Antiobesity activity in capsaicin-treated ddY mouse assessed as gastric emptying at 25 mg/kg, po measured for 30 mins by Phenol red method (RVb = 85.8 +/- 2 %). It counts as functional, Stomach.
In assay [20] the test system is Mus musculus. Put plainly: Antiobesity activity in ddY mouse assessed as gastric emptying at 25 mg/kg, po measured for 30 mins by Phenol red method (RVb = 86.6 +/- 1.8 %). It counts as functional, Stomach.
In assay [21] the test system is Mus musculus. Put plainly: Antiobesity activity in capsaicin treated ddY mouse assessed as gastric emptying at 50 mg/kg, po measured for 30 mins by Phenol red method (RVb = 85.8 +/- 2 %). It counts as functional, Stomach.

In the case of `CC1(C)C[C@H]2C3=CC[C@@H]4[C@@]5(C)CC[C@H](O[C@@H]6O[C@H](C(=O)O)[C@@H](O)[C@H](O[C@@H]7OC[C@H](O)[C@H](O)[C@H]7O[C@@H]7OC[C@@H](O)[C@H](O)[C@H]7O)[C@H]6O[C@@H]6O[C@H](CO)[C@H](O)[C@H](O)[C@H]6O)C(C)(C)[C@@H]5CC[C@@]4(C)[C@]3(C)[C@@H](O)[C@@H](O)[C@@]2(CO)[C@@H](O)[C@@H]1O`, the inhibition result in the assay on Mus musculus [1], in the assay on Mus musculus [2] and with Mus musculus [3] was “inactive” in each case.

As to `C/C=C(\C)C(=O)O[C@H]1[C@H](OC(C)=O)[C@]2(CO)[C@H](O)[C@H](O)[C@]3(C)C(=CC[C@@H]4[C@@]5(C)CC[C@H](O[C@@H]6O[C@H](C(=O)O)[C@@H](O)[C@H](O[C@@H]7OC[C@H](O)[C@H](O)[C@H]7O[C@@H]7OC[C@@H](O)[C@H](O)[C@H]7O)[C@H]6O[C@@H]6O[C@H](CO)[C@H](O)[C@H](O)[C@H]6O)C(C)(C)[C@@H]5CC[C@]43C)[C@@H]2CC1(C)C` [CHAKASAPONIN III], the Activity in the assay on Mus musculus [4] turned out to be 12.6 g.

For the compound `C/C=C(\C)C(=O)O[C@H]1[C@H](OC(=O)/C(C)=C/C)[C@]2(CO)[C@H](O)[C@H](O)[C@]3(C)C(=CC[C@@H]4[C@@]5(C)CC[C@H](O[C@@H]6O[C@H](C(=O)O)[C@@H](O)[C@H](O[C@@H]7OC[C@H](O)[C@H](O)[C@H]7O[C@@H]7OC[C@@H](O)[C@H](O)[C@H]7O)[C@H]6O[C@@H]6O[C@H](CO)[C@H](O)[C@H](O)[C@H]6O)C(C)(C)[C@@H]5CC[C@]43C)[C@@H]2CC1(C)C` [CHAKASAPONIN II], the Activity with Ileum [5] worked out at 15.6 ng/g; in the assay on Mus musculus [6], 67.1%; in the assay on Mus musculus [7] it was 57.6%; with Mus musculus [9] it was 81.4%; in the assay with Ileum [10], 50.8 ng/g; in the assay with Ileum [11], 31.6 ng/g. Moreover, the Activity stood at 0.396 ng/mg with Ileum [12], 77.9% with Mus musculus [14], 28.3 ng/g in the assay on Ileum [15] and 0.659 ng/mg in the assay with Ileum [16]. Moreover, the “fold change (FC)” value came out at 0.63 in the assay with Mus musculus [8], 1.03 with Mus musculus [1], 1.08 with Mus musculus [2] and 1.09 in the assay on Mus musculus [3]. The inhibition result in the assay on Mus musculus [13] is “Active”. In addition, the outcome with Mus musculus [17] was Active.

As for `C/C=C(\C)C(=O)O[C@H]1[C@H](OC(C)=O)[C@]2(CO)[C@H](O)C[C@]3(C)C(=CC[C@@H]4[C@@]5(C)CC[C@H](O[C@@H]6O[C@H](C(=O)O)[C@@H](O)[C@H](O[C@@H]7OC[C@H](O)[C@H](O)[C@H]7O[C@@H]7OC[C@@H](O)[C@H](O)[C@H]7O)[C@H]6O[C@@H]6O[C@H](CO)[C@H](O)[C@H](O)[C@H]6O)C(C)(C)[C@@H]5CC[C@]43C)[C@@H]2CC1(C)C` [CHAKASAPONINS I], the Activity in the assay on Mus musculus [18] is recorded as 55.7%; with Mus musculus [19], 79.2%; with Mus musculus [20], 76.4%; in the assay with Mus musculus [4], 10.5 g; in the assay on Mus musculus [21], 68%.
